Assay outcomes from PubChem.
STAT3 inh – reduces IL-6 driven STAT3 reporter signal. U3A cells, IL-6 STAT3-luciferase reporter, luminescence; host cell line lacks STAT1. inhibition, % at 5.5 µM. actives 0.89% (n = 190,000);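 active means inhibition above the mean inhibition across all screened compounds plus 3 SD, cut at about 44% in these data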;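 further: 0% = DMSO only wells and 100% = 100 µM nifuroxazide control wells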
NF-kB expr up – raises NF-kB expression in human neuronal cells | AID 1239 | fold change at 12.5 µM | NF-kB reporter expression; hits give high values | actives 1.6% (n = 190,000); in the data active means fold change above about 3.3
STAT1 act – STAT1 signaling activation | actives 2.6% (n = 200,000) | NIH 3T3 STAT1-luciferase reporter, IFN-gamma, luminescence; 100% = IFN-gamma alone, no compound | AID 932 | activation (% of control), % at 5.5 µM;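 active means activation above the screen-wide mean activation plus 3 SD, cut at about 130% in these data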;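 further: raw ratio to IFN-gamma control signal so 100% means no change and 0% no light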
APP 5'UTR act – APP 5'UTR luciferase reporter activation. actives 1% (n = 190,000). SH-SY5Y APP 5'UTR luciferase reporter, luminescence; zero percent = DMSO vehicle wells. activation, % at 2 µM;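 active means activation above a set limit, based on mean plus 3 SD of controls, cut at about 140% in these data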
STAT3 act – increases IL-6 driven STAT3 reporter signal | U3A cells, IL-6 STAT3-luciferase reporter, luminescence; 100% = signal with IL-6 EC80 alone | activation (% of control), % at 5.6 µM | actives 0.91% (n = 190,000) | AID 871;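 active means activation above the screen-wide mean of compound activation plus 3 SD, cut at about 130% in these data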;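 further: 0% = background luminescence of wells with medium and substrate only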
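Test system: human U3A cells carrying STAT3-luciferase construct; control set: IL-6-only wells as 100% reference; timing: compound pre-incubation 1 h before IL-6, then 6 h stimulation at 37 °C; also added: IL-6 stimulus at 33 ng/mL final; evaluation: % activation versus median of IL-6-stimulated wells; detection: reporter luminescence signal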
STAT1 inh – inhibitors of IFN-gamma induced STAT1 signaling; actives 0.35% (n = 200,000); AID 920; inhibition, % at 5.5 µM; NIH 3T3 STAT1-luciferase reporter, luminescence;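 active means inhibition above a set limit, the mean inhibition across all tested compounds plus 3 SD, cut at about 34% in these data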;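 further: 0% = IFN-gamma with DMSO and 100% = IFN-gamma with 300 µM nifuroxazide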
STAT1 act conf – STAT1 activation, confirmation assay; NIH 3T3 STAT1-luciferase reporter, IFN-gamma potentiation, luminescence; 100% = IFN-gamma EC80 alone, no compound; shares compounds with STAT1 act; activation (% of control), % at 5.7 µM; actives 97% (n = 1,200);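 active means activation above a set limit carried over from the earlier primary STAT1 screen, cut at about 140% in these data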;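 further: simple ratio to median IFN-gamma plus DMSO wells so 0% means no light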
NFkB act STAT1ct – counter-screen for STAT1 activators: NF-kappaB activation; shares compounds with STAT1 act; HEK293T NF-kB luciferase reporter, TNF-alpha stimulated, luminescence; 100% = TNF-alpha with vehicle only; activation (% of control), % at 5.7 µM; actives 43% (n = 1,200); AID 1306;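 active means activation above the mean of solvent-only control wells plus 3 SD, set per campaign, cut at about 130% in these data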;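 further: TNF-alpha given at a submaximal dose yielding about 80% of full reporter signal; values are well signal over median control so 100% means no change and 0% no light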
STAT3 act STAT1c – counter-screen for STAT1 activators: human STAT3 activation. shares compounds with STAT1 act. activation (% of control), % at 5.7 µM. U3A cells STAT3-luciferase reporter, IL-6, luminescence; cells lack STAT1; 100 = IL-6 alone, no compound effect. actives 46% (n = 1,200);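 active means activation above the solvent-only control well mean plus 3 SD, set per plate batch, cut at about 110% in these data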;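 further: 0% = no luminescence and 100% = median IL-6 plus DMSO wells; higher means more STAT3 reporter activation so hits are non-selective activators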
An asterisk follows results filed as active; . = no result shown. This is a sample that favours compounds with a hit; in the whole collection about 4.9% have one here.

SMILES	STAT3 inh	NF-kB expr up	STAT1 act	APP 5'UTR act	STAT3 act	STAT1 inh	STAT1 act conf	NFkB act STAT1ct	STAT3 act STAT1c
c1ccc2c(c1)oc1c(Nc3ccc4c(c3)OCO4)ncnc12	2.1	2.18	157.7*	79.7	101.4	-63.2	202.2*	142.4*	109.6
CC(C)(C)NC(=O)NC(=O)COc1ccc(Br)cc1Br	-6.8	5.1*	196.5*	150.8*	104.5	-105.7	242.9*	129.9	113.6*
C=CCOc1ccc(/C=C/C(=O)Nc2ccc(C(=O)NC)cc2)cc1	-3.6	1.7	93.8	6.5	106.5	6.9	.	.	.
CC(=O)Nc1cccc(-c2csc(Nc3ccc(C)cn3)n2)c1	23.6	7.59*	216.8*	206.1*	79.1	-128.0	329.1*	139.4*	99.2
CC(Oc1ccc(C#N)cc1)C(=O)c1ccc(F)c(F)c1 (stereo not drawn)	6.6	1.12	96.7	-14.2	100.8	3.2	.	.	.
CC(=O)Oc1c(Cl)cc(Cl)cc1/C=C/c1ccc2ccccc2n1	-13.4	1.62	100.5	1.9	111.0	-0.5	.	.	.
Cc1ccc(-n2c(C)cc(C(=O)CSc3nnnn3C)c2C)cc1	20.9	5.38*	161.5*	168.1*	83.9	-67.2	200.5*	129.7	114.0*
CCNc1nc(N)nc(-c2cc(Cl)ccc2O)n1	29.1	6.84*	196.2*	214.7*	76.7	-104.1	288.0*	145.2*	166.7*
Cc1ccc(C(=O)Nc2ccncc2)o1	9.3	1.23	92.8	11.6	94.5	7.8	.	.	.
N#CC1(c2ccc(NC(=O)c3ccccc3F)cc2)CCCC1	34.8	10.7*	161.3*	144.6*	72.7	-67.6	228.3*	132.9	104.1
COc1cccc(C(=O)Nc2ccc(C3CC3(Cl)Cl)cc2)c1 (stereo not drawn)	16.5	5.73*	152.4*	94.1	89.1	-59.5	192.7*	143.3*	104.4
O=C(Nc1ccc(N2CCOCC2)c(Cl)c1)c1cc2ccccc2o1	6.3	2.2	169.9*	84.1	97.9	-73.9	178.7*	127.6	93.9
O=S(=O)(c1cccc2cccnc12)N1CCN(Cc2ccccc2)CC1	-0.2	0.98	102.4	-9.9	106.5	-4.7	.	.	.
COc1ccc(S(=O)(=O)CCC(=O)Nc2cccc(OC)c2)cc1	4.1	0.93	98.2	-0.9	103.1	1.5	.	.	.
CC(C)Cc1nc2ccccc2n1CCc1ccccc1	2.4	1.25	109.9	8.3	101.2	-10.9	.	.	.
Oc1ccc(N=Nc2n[nH]c(-c3ccccc3)n2)cc1	14.7	6.3*	172.2*	145.9*	87.4	-81.0	184.5*	122.1	104.8
Oc1ccc(-c2csc(Nc3ncccn3)n2)c(O)c1	13.4	8.09*	175.9*	154.5*	90.9	-82.4	215.8*	144.4*	108.9
O=C(Nc1nc2ccccc2s1)NC1CCCCC1	18.2	9.2*	160.7*	144.4*	93.2	-67.8	226.3*	131.9	116.5*
Cc1ccc2c(c1)C(=NC1CCCCC1)c1cc3ccccc3nc1-2	-20.4	5.27*	191.5*	178.5*	119.0	-102.4	208.2*	125.4	149.8*
COC(=O)c1cn(CC(=O)NC2CCCCCC2)c2ccccc12	-2.8	1.2	102.7	11.5	105.0	-3.0	.	.	.
Cc1ccc(OCCCCn2cnc3ccccc32)cc1	26.1	1.32	82.2	8.6	82.0	16.8	.	.	.
Nc1nc2ccccc2n1/N=C/c1ccc(-c2ccccc2)o1	21.7	1.7	155.0*	93.9	84.3	-60.5	160.4*	120.6	98.7
